One test relates to A2780cis cells. Nature of the test: Colony formation assay, A2780cis. It counts as cell-based. Put shortly:
(§1)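 A2780 (1×10^3) or A2780cis (2×10^3) cells were seeded per 3.5-cm dish and grown 24 h. They were exposed 72 h to test compound or cisplatin at 1X or 2X IC50, then PBS-washed. Fresh medium followed for 5 days at 37°C. Staining was 0.5% crystal violet in 25% methanol, 10 min RT. Clusters of ≥50 cells were counted by microscope. Colonies expressed as % of control.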

The test system of another test is A2780 cells. Briefly: Colony formation assay, A2780. Format: cell-based. In outline: as §1
Where [1] appears, read: IC50 and 2X IC50 concentrations, 72 h treatment, vs control.

As for `N.N.[Cl][Pt][Cl]` [cisplatin], the colony formation entry with A2780cis cells (setting [1]) and with A2780 cells (setting [1]) was “almost completely inhibited” in each case. Further, the “cells per colony after treatment (unable to divide)” value in the test on A2780cis cells (colony formation assay) and in the test with A2780 cells (colony formation assay) was 3–5 cells/colony throughout.

The record behind these values is PMC8721857 (Oncology Letters, 2021).
